Laboratory results taken from ChEMBL document CHEMBL1152424, “Syntheses and biological evaluations of carbosilane dendrimers uniformly functionalized with sialyl alpha(2-->3) lactose moieties as inhibitors for human influenza viruses” (Bioorg Med Chem, 2009).

Tests used:
Influenza A virus [1] = assay: Antiviral activity against human influenza virus A/PR/8/38(H1N1) infected in chicken erythrocyte assessed as inhibition of hemagglutination after 1 hr; format: functional, organism-based; conditions: A/Puerto Rico/8/1934(H1N1)
Outline: (§1)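 Twofold serial dilutions of inhibitor in PBS pH 6.5 with 0.01% gelatin, mixed with virus (2^2 HA units) for 1 h at 4 °C. Then 0.5% (v/v) chicken erythrocytes added, 1 h at 4 °C. Titer is the maximum dilution giving complete inhibition of hemagglutination. Concentrations are expressed per sialyl lactose unit. Virus was egg-grown and purified.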

H3N2 subtype = assay: Antiviral activity against human influenza virus A/Aichi/2/1968(H3N2) infected in chicken erythrocyte assessed as inhibition of hemagglutination after 1 hr; format: functional, organism-based; outline: as §1
Influenza A virus [2] = assay: Antiviral activity against human influenza virus A/Memphis/1/71(H3N2) infected in chicken erythrocyte assessed as inhibition of hemagglutination after 1 hr; format: functional, organism-based, Influenza A virus (A/Memphis/1/1971(H3N2)); outline: as §1
Influenza A virus [3] = assay: Antiviral activity against human influenza virus A/PR/8/38(H1N1) infected in guinea pig erythrocyte assessed as inhibition of hemolysis; format: functional, organism-based; conditions: A/Puerto Rico/8/1934(H1N1)
Outline: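 Virus (2^8 HAU) preincubated 1 h at 4 °C with inhibitor in PBS. Then 2.5% (v/v) guinea pig erythrocytes added, 30 min at 4 °C. Cells pelleted, resuspended in 20 mM acetate-buffered saline pH 5.0, 30 min at 37 °C. Hemoglobin released read at A550 against 0.1% Triton X-100 as 100% hemolysis. IC50 expressed per sialyl lactose unit.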

Influenza A virus [4] = assay: Antiviral activity against human influenza virus A/PR/8/38(H1N1) infected in MDCK cells assessed as neutralization of viral infection after 20 hrs by colorimetric assay; format: functional, organism-based; conditions: A/Puerto Rico/8/1934(H1N1)

Row | Structure (SMILES) | IC50 (Influenza A virus [1]) [µM] | IC50 (H3N2 subtype) [µM] | IC50 (Influenza A virus [2]) [µM] | IC50 (Influenza A virus [3]) [µM] | IC50 (Influenza A virus [4]) [µM]
1 | N[C@H]1[C@H]([C@H](O)[C@H](O)CO)O[C@@](O[C@H]2[C@@H](O)[C@@H](CO)O[C@@H](O[C@H]3[C@H](O)[C@@H](O)[C@H](OCCCCCSCCCCCC(=O)NCCC[Si](CCCNC(=O)CCCCCSCCCCCO[C@@H]4O[C@H](CO)[C@@H](O[C@@H]5O[C@H](CO)[C@H](O)[C@H](O[C@]6(C(=O)O)C[C@H](O)[C@@H](N)[C@H]([C@H](O)[C@H](O)CO)O6)[C@H]5O)[C@H](O)[C@H]4O)(CCCNC(=O)CCCCCSCCCCCO[C@@H]4O[C@H](CO)[C@@H](O[C@@H]5O[C@H](CO)[C@H](O)[C@H](O[C@]6(C(=O)O)C[C@H](O)[C@@H](N)[C@H]([C@H](O)[C@H](O)CO)O6)[C@H]5O)[C@H](O)[C@H]4O)CCCNC(=O)CCCCCSCCCCCO[C@@H]4O[C@H](CO)[C@@H](O[C@@H]5O[C@H](CO)[C@H](O)[C@H](O[C@]6(C(=O)O)C[C@H](O)[C@@H](N)[C@H]([C@H](O)[C@H](O)CO)O6)[C@H]5O)[C@H](O)[C@H]4O)O[C@@H]3CO)[C@@H]2O)(C(=O)O)C[C@@H]1O | 16 | 4 | 250 | 62.5 | 16
2 | N[C@H]1[C@H]([C@H](O)[C@H](O)CO)O[C@@](O[C@H]2[C@@H](O)[C@@H](CO)O[C@@H](O[C@H]3[C@H](O)[C@@H](O)[C@H](OCCCCCSCCC[Si](CCCSCCCCCO[C@@H]4O[C@H](CO)[C@@H](O[C@@H]5O[C@H](CO)[C@H](O)[C@H](O[C@]6(C(=O)O)C[C@H](O)[C@@H](N)[C@H]([C@H](O)[C@H](O)CO)O6)[C@H]5O)[C@H](O)[C@H]4O)(CCCSCCCCCO[C@@H]4O[C@H](CO)[C@@H](O[C@@H]5O[C@H](CO)[C@H](O)[C@H](O[C@]6(C(=O)O)C[C@H](O)[C@@H](N)[C@H]([C@H](O)[C@H](O)CO)O6)[C@H]5O)[C@H](O)[C@H]4O)CCCSCCCCCO[C@@H]4O[C@H](CO)[C@@H](O[C@@H]5O[C@H](CO)[C@H](O)[C@H](O[C@]6(C(=O)O)C[C@H](O)[C@@H](N)[C@H]([C@H](O)[C@H](O)CO)O6)[C@H]5O)[C@H](O)[C@H]4O)O[C@@H]3CO)[C@@H]2O)(C(=O)O)C[C@@H]1O | 64 | 32 | 250 | 125 | 32
3 | C[Si](C)(CCC[Si](CCCSCCCCCO[C@@H]1O[C@H](CO)[C@@H](O[C@@H]2O[C@H](CO)[C@H](O)[C@H](O[C@]3(C(=O)O)C[C@H](O)[C@@H](N)[C@H]([C@H](O)[C@H](O)CO)O3)[C@H]2O)[C@H](O)[C@H]1O)(CCCSCCCCCO[C@@H]1O[C@H](CO)[C@@H](O[C@@H]2O[C@H](CO)[C@H](O)[C@H](O[C@]3(C(=O)O)C[C@H](O)[C@@H](N)[C@H]([C@H](O)[C@H](O)CO)O3)[C@H]2O)[C@H](O)[C@H]1O)CCCSCCCCCO[C@@H]1O[C@H](CO)[C@@H](O[C@@H]2O[C@H](CO)[C@H](O)[C@H](O[C@]3(C(=O)O)C[C@H](O)[C@@H](N)[C@H]([C@H](O)[C@H](O)CO)O3)[C@H]2O)[C@H](O)[C@H]1O)CCC[Si](CCCSCCCCCO[C@@H]1O[C@H](CO)[C@@H](O[C@@H]2O[C@H](CO)[C@H](O)[C@H](O[C@]3(C(=O)O)C[C@H](O)[C@@H](N)[C@H]([C@H](O)[C@H](O)CO)O3)[C@H]2O)[C@H](O)[C@H]1O)(CCCSCCCCCO[C@@H]1O[C@H](CO)[C@@H](O[C@@H]2O[C@H](CO)[C@H](O)[C@H](O[C@]3(C(=O)O)C[C@H](O)[C@@H](N)[C@H]([C@H](O)[C@H](O)CO)O3)[C@H]2O)[C@H](O)[C@H]1O)CCCSCCCCCO[C@@H]1O[C@H](CO)[C@@H](O[C@@H]2O[C@H](CO)[C@H](O)[C@H](O[C@]3(C(=O)O)C[C@H](O)[C@@H](N)[C@H]([C@H](O)[C@H](O)CO)O3)[C@H]2O)[C@H](O)[C@H]1O | 32 | 32 | 250 | 32 | 7.8
4 | N[C@H]1[C@H]([C@H](O)[C@H](O)CO)O[C@@](O[C@H]2[C@@H](O)[C@@H](CO)O[C@@H](O[C@H]3[C@H](O)[C@@H](O)[C@H](OCCCCCSCCCCCC(=O)NCCC[Si](CCCNC(=O)CCCCCSCCCCCO[C@@H]4O[C@H](CO)[C@@H](O[C@@H]5O[C@H](CO)[C@H](O)[C@H](O[C@]6(C(=O)O)C[C@H](O)[C@@H](N)[C@H]([C@H](O)[C@H](O)CO)O6)[C@H]5O)[C@H](O)[C@H]4O)(CCCNC(=O)CCCCCSCCCCCO[C@@H]4O[C@H](CO)[C@@H](O[C@@H]5O[C@H](CO)[C@H](O)[C@H](O[C@]6(C(=O)O)C[C@H](O)[C@@H](N)[C@H]([C@H](O)[C@H](O)CO)O6)[C@H]5O)[C@H](O)[C@H]4O)c4ccccc4)O[C@@H]3CO)[C@@H]2O)(C(=O)O)C[C@@H]1O | 16 | 8 | 250 | 62.5 | 25
5 | C[Si](C)(CCC[Si](CCCNC(=O)CCCCCSCCCCCO[C@@H]1O[C@H](CO)[C@@H](O[C@@H]2O[C@H](CO)[C@H](O)[C@H](O[C@]3(C(=O)O)C[C@H](O)[C@@H](N)[C@H]([C@H](O)[C@H](O)CO)O3)[C@H]2O)[C@H](O)[C@H]1O)(CCCNC(=O)CCCCCSCCCCCO[C@@H]1O[C@H](CO)[C@@H](O[C@@H]2O[C@H](CO)[C@H](O)[C@H](O[C@]3(C(=O)O)C[C@H](O)[C@@H](N)[C@H]([C@H](O)[C@H](O)CO)O3)[C@H]2O)[C@H](O)[C@H]1O)CCCNC(=O)CCCCCSCCCCCO[C@@H]1O[C@H](CO)[C@@H](O[C@@H]2O[C@H](CO)[C@H](O)[C@H](O[C@]3(C(=O)O)C[C@H](O)[C@@H](N)[C@H]([C@H](O)[C@H](O)CO)O3)[C@H]2O)[C@H](O)[C@H]1O)CCC[Si](CCCNC(=O)CCCCCSCCCCCO[C@@H]1O[C@H](CO)[C@@H](O[C@@H]2O[C@H](CO)[C@H](O)[C@H](O[C@]3(C(=O)O)C[C@H](O)[C@@H](N)[C@H]([C@H](O)[C@H](O)CO)O3)[C@H]2O)[C@H](O)[C@H]1O)(CCCNC(=O)CCCCCSCCCCCO[C@@H]1O[C@H](CO)[C@@H](O[C@@H]2O[C@H](CO)[C@H](O)[C@H](O[C@]3(C(=O)O)C[C@H](O)[C@@H](N)[C@H]([C@H](O)[C@H](O)CO)O3)[C@H]2O)[C@H](O)[C@H]1O)CCCNC(=O)CCCCCSCCCCCO[C@@H]1O[C@H](CO)[C@@H](O[C@@H]2O[C@H](CO)[C@H](O)[C@H](O[C@]3(C(=O)O)C[C@H](O)[C@@H](N)[C@H]([C@H](O)[C@H](O)CO)O3)[C@H]2O)[C@H](O)[C@H]1O | 8 | 4 | 250 | 32 | 5.6
6 | N[C@H]1[C@H]([C@H](O)[C@H](O)CO)O[C@@](O[C@H]2[C@@H](O)[C@@H](CO)O[C@@H](O[C@H]3[C@H](O)[C@@H](O)[C@H](OCCCCCSCCC[Si](CCCSCCCCCO[C@@H]4O[C@H](CO)[C@@H](O[C@@H]5O[C@H](CO)[C@H](O)[C@H](O[C@]6(C(=O)O)C[C@H](O)[C@@H](N)[C@H]([C@H](O)[C@H](O)CO)O6)[C@H]5O)[C@H](O)[C@H]4O)(CCCSCCCCCO[C@@H]4O[C@H](CO)[C@@H](O[C@@H]5O[C@H](CO)[C@H](O)[C@H](O[C@]6(C(=O)O)C[C@H](O)[C@@H](N)[C@H]([C@H](O)[C@H](O)CO)O6)[C@H]5O)[C@H](O)[C@H]4O)c4ccccc4)O[C@@H]3CO)[C@@H]2O)(C(=O)O)C[C@@H]1O | 64 | 125 | 250 | 250 | 64
